The source of these data is ChEMBL document CHEMBL1914328, “Thiosemicarbazones derived from 1-indanones as new anti-Trypanosoma cruzi agents” (Bioorg Med Chem, 2011).

Data set [1] concerns Trypanosoma cruzi. In words: Antitrypanosomal activity against Trypanosoma cruzi Tulahuen 2 epimastigotes assessed as inhibition of parasite growth at 25 uM after 5 days by spectrophotometric analysis. It is filed as functional. The settings on record: Tulahuen 2, 120 h, read-out: GI. The method in brief: (§1)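 Tulahuen 2 epimastigotes were grown in BHI-Tryptose with 5% fetal calf serum at 28 °C, harvested in late log phase and seeded at 2 × 10^6/mL. Compound came from DMSO stock (final DMSO ≤1%, vehicle control). A590 was read at day 0 and day 5, and % inhibition was taken against the control. IC50 was the concentration halving control absorbance. Values are the mean of three experiments.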

The test system of data set [2] is Trypanosoma cruzi. Put plainly: Antitrypanosomal activity against Trypanosoma cruzi Tulahuen 2 epimastigotes assessed as inhibition of parasite growth after 5 days by spectrophotometric analysis. It is filed as functional, organism-based. The settings on record: Tulahuen 2, 120 h. The method in brief:
as §1

Data set [3] in a line: Selectivity index, ratio of growth inhibition of Trypanosoma cruzi Tulahuen 2 epimastigotes at 25 uM to hemolysis of human erythrocytes at 25 uM. The method, boiled down: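 This is a ratio of two values. One is the % epimastigote growth inhibition (A590, day 5 versus day 0, against a DMSO control). The other is the % erythrocyte lysis (A405 after 24 h at 37 °C, relative to water lysis). Both are measured at the same compound concentration.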

Data set [4] can be described thus: Toxicity in human erythrocytes assessed as hemolysis at 25 uM after 24 hrs by spectrophotometry. The data set is classed as cell-based, Erythrocyte. The settings on record: read-out: Activity. The method in brief:
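Citrated human blood was washed repeatedly in ice-cold PBS and made into a 2% w/v suspension. It was mixed 1:1 with compound in PBS and incubated 24 h at 37 °C. Supernatant hemoglobin was read at 405 nm. Percent hemolysis = (A at 24 h − A at 0 h) / water-lysis A × 100. Water gave 100% lysis, PBS served as negative control. Run in quintuplicate.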

Data set [5] addresses Cruzipain (Trypanosoma cruzi) (UniProt P25779). In words: Inhibition of Trypanosoma cruzi cruzipain using Z-Phe-Arg-AMC as substrate at 100 uM preincubated for 5 mins before substrate addition measured after 10 mins by spectrofluorometry. The method in brief:
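Cruzipain was preincubated 5 min at room temperature with compound in 50 mM PBS pH 7.3 or acetate buffer pH 5.3 containing 5 mM DTT. Z-Phe-Arg-AMC was then added. Fluorescence (ex 380/em 460 nm) was followed 10 min at room temperature. Final DMSO was ≤10%, the solvent-only control was used, and a reference thiosemicarbazone inhibitor was included. Values are means of at least three experiments.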

Chain of Cruzipain (Trypanosoma cruzi) (P25779 123-467 limits assumed): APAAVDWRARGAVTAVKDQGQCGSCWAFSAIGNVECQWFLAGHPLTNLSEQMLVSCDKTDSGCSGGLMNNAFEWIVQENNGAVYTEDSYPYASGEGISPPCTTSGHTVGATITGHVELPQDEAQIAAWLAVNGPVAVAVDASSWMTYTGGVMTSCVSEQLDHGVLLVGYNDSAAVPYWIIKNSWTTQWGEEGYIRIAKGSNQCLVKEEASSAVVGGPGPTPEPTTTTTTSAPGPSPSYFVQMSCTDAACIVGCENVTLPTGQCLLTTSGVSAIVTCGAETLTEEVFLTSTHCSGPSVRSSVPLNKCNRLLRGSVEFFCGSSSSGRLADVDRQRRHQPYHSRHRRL

On to `NC(=S)N/N=C1\CCc2ccccc21`, for which the inhibition of growth at 25 µM in data set [1] was found to be 80.8%. Also, the IC50 – broadly, the concentration that inhibits the measured activity by half – in data set [2] stood at 18.6 µM. Further, in data set [3], the Ratio was 404. Moreover, in data set [4], the hemolysis at 24 h, 25 µM worked out at 0.2%.
For the compound `COc1ccc2c(c1OC)CC/C2=N\NC(N)=S`, in data set [5], the inhibition (usually the percentage by which the read-out fell short of the control) stood at 61%. For the same compound, the inhibition of growth at 25 µM in data set [1] amounted to 98.9%. Further, the half-maximal inhibitory concentration (IC50) in data set [2] came to 1.8 µM. Also, the Ratio in data set [3] is listed as 989. Also, the hemolysis at 24 h, 25 µM in data set [4] was 0.1%.
With `CC1CS(=O)(=O)CCN1/N=C/c1ccc([N+](=O)[O-])o1` (centres undefined) [NIFURTIMOX], in data set [1], the inhibition of growth at 25 µM was found to be 100%.
In data set [5], `COc1cc2c(cc1OC)/C(=N/NC(N)=S)CC2` displayed an inhibition of 1.7%. Also, the inhibition of growth at 25 µM in data set [1] is 19%. Besides, the IC50 in data set [2] is greater than 50 µM. Also, the Ratio in data set [3] is given as 190. Further, the hemolysis at 24 h, 25 µM in data set [4] came to 0.1%.
In the same order, the values of `COc1cccc2c1CC/C2=N\NC(N)=S` are 9.8%, 84.2%, 6.2 µM, 84.2 and 1%.
Regarding `Cc1cc2c(c(C)c1Cl)CC/C2=N\NC(N)=S`, the inhibition of growth at 25 µM in data set [1] is 83.7%. Also, in data set [2], the IC50 came to 7.8 µM. The Ratio in data set [3] stood at 837. The hemolysis at 24 h, 25 µM in data set [4] stood at 0.1%.
For the compound `COc1cc2c(cc1OC)/C(=N/NC(=S)Nc1ccc(Cl)cc1)CC2`, the inhibition in data set [5] was determined as 67%. Besides, the inhibition of growth at 25 µM in data set [1] was 77%. The IC50 in data set [2] was determined as 1 µM. Also, the Ratio in data set [3] was 770. Besides, in data set [4], the hemolysis at 24 h, 25 µM turned out to be 0.1%.
Regarding `Cc1cc2c(c(C)c1Cl)/C(=N/NC(N)=S)CC2`, the inhibition of growth at 25 µM in data set [1] came out at 14.4%. Also, the IC50 in data set [2] was greater than 50 µM. In data set [3], the Ratio stood at 5.1. For the same compound, in data set [4], the hemolysis at 24 h, 25 µM amounted to 2.8%.
Taken in the same sequence, the figures for `Cc1ccc2c(c1)CC/C2=N\NC(N)=S` were 100%, 3.6 µM, 200 and 0.5%.
In the same order, the values of `NC(=S)N/N=C1\CCc2cc(Cl)ccc21` are 1.7%, greater than 50 µM, 170 and 0.1%.
As to `Cc1cc(C)c2c(c1)CC/C2=N\NC(N)=S`, in data set [1], the inhibition of growth at 25 µM is 66.5%. The IC50 in data set [2] was found to be 4.3 µM. Further, the Ratio in data set [3] was determined as 665. In data set [4], the hemolysis at 24 h, 25 µM stood at 0.1%.
Taken in the same sequence, the figures for `S=C(N/N=C1\CCc2ccccc21)Nc1ccc(Cl)cc1` were 50.8%, 25 µM, 508 and 0.1%.
Regarding `C[C@@H]1[C@H](O)[C@@H](C)/C=C/C=C/C=C/C=C/C=C/C=C/C=C/[C@H](O[C@@H]2O[C@H](C)[C@@H](O)[C@H](N)[C@@H]2O)C[C@@H]2O[C@](O)(C[C@@H](O)C[C@@H](O)[C@H](O)CC[C@@H](O)C[C@@H](O)CC(=O)O[C@H]1C)C[C@H](O)[C@H]2C(=O)O` [AMPHOTERICIN B], the inhibition of growth at 25 µM in data set [1] worked out at 100%. Moreover, in data set [2], the IC50 came out at 0.152 µM. For the same compound, the Ratio in data set [3] is reported as 1. Further, the hemolysis at 24 h, 25 µM in data set [4] worked out at 100%.
Turning to `NC(=S)N/N=C1\CCc2cc(F)ccc21`, the inhibition of growth at 25 µM in data set [1] is 84.2%. For the same compound, the IC50 in data set [2] was determined as 8.3 µM. Besides, the Ratio in data set [3] was 421. Further, in data set [4], the hemolysis at 24 h, 25 µM turned out to be 0.2%.
Turning to `NC(=S)N/N=C1\CCc2cc(Br)ccc21`, the inhibition of growth at 25 µM in data set [1] amounted to 98.8%. Besides, the IC50 in data set [2] was found to be 2.3 µM. Further, in data set [3], the Ratio is reported as 41.2. In data set [4], the hemolysis at 24 h, 25 µM worked out at 2.4%.
For the compound `Cc1cc(C)c2c(c1Br)CC/C2=N\NC(N)=S`, the inhibition of growth at 25 µM in data set [1] was 100%. In data set [2], the IC50 was 5.7 µM. The Ratio in data set [3] was 12.9. Besides, the hemolysis at 24 h, 25 µM in data set [4] was determined as 7.7%.
For `COc1ccc2c(c1)/C(=N/NC(N)=S)CC2`, the inhibition in data set [5] turned out to be 0%. For the same compound, the inhibition of growth at 25 µM in data set [1] worked out at 100%. In addition, the IC50 in data set [2] was found to be 7.5 µM. Also, the Ratio in data set [3] stood at 13.3. The hemolysis at 24 h, 25 µM in data set [4] came to 7.5%.
In the same order, the values of `COc1cc2c(cc1OC)/C(=N/NC(=S)Nc1ccccc1)CC2` are 0%, 67.5%, 1 µM, 168.8 and 0.4%.
As to `COc1ccc2c(c1)CC/C2=N\NC(N)=S`, in data set [1], the inhibition of growth at 25 µM was determined as 92.1%. Besides, the IC50 in data set [2] was determined as 7.5 µM. The Ratio in data set [3] turned out to be 115.1. In data set [4], the hemolysis at 24 h, 25 µM is 0.8%.
Taken in the same sequence, the figures for `COc1cc2c(cc1OC)/C(=N/NC(=S)Nc1ccc(C)cc1)CC2` were 77.7%, 3 µM, 18.5 and 4.2%.
In the same order, the values of `Cc1cc(Br)c(C)c2c1/C(=N/NC(N)=S)CC2` are 51%, 25 µM, 21.2 and 2.4%.
Taken in the same sequence, the figures for `Cc1ccc(NC(=S)N/N=C2\CCc3ccccc32)cc1` were 76%, 5.9 µM, 47.5 and 1.6%.
In the case of `S=C(N/N=C1\CCc2ccccc21)Nc1ccccc1`, the inhibition of growth at 25 µM in data set [1] was found to be 69.6%. Moreover, the IC50 in data set [2] was found to be 7.7 µM. Further, the Ratio in data set [3] was 25.8. Moreover, in data set [4], the hemolysis at 24 h, 25 µM turned out to be 2.7%.
In the same order, the values of `Cc1cccc2c1CC/C2=N\NC(N)=S` are 98.5%, 4 µM, 985 and 0.1%.
Regarding `NC(=S)N/N=C1\CCc2ccc([N+](=O)[O-])cc21`, the inhibition in data set [5] came to 24%. In data set [1], the inhibition of growth at 25 µM stood at 3.1%. Also, in data set [2], the IC50 is greater than 50 µM. For the same compound, the Ratio in data set [3] is on record as 310. Moreover, in data set [4], the hemolysis at 24 h, 25 µM was determined as 0.1%.
As for `NC(=S)N/N=C1\CCc2c1cccc2[N+](=O)[O-]`, in data set [1], the inhibition of growth at 25 µM turned out to be 22%. For the same compound, in data set [2], the IC50 is greater than 50 µM. Moreover, in data set [3], the Ratio came to 4.9. In data set [4], the hemolysis at 24 h, 25 µM was 4.5%.
As for `CC/C(=N\N=C(\N)S)c1cccc(Br)c1`, in data set [5], the inhibition is 100%.
